Laboratory results from ChEMBL document CHEMBL1255211, “Novel azulene-based derivatives as potent multi-receptor tyrosine kinase inhibitors” (Bioorg Med Chem Lett, 2010).

Key:
[1] = molecular target: T1, Receptor-type tyrosine-protein kinase FLT3 (Homo sapiens, UniProt P36888); experiment: Inhibition of FLT3 by time resolved fluorescence method
T1 sequence (P36888 whole entry): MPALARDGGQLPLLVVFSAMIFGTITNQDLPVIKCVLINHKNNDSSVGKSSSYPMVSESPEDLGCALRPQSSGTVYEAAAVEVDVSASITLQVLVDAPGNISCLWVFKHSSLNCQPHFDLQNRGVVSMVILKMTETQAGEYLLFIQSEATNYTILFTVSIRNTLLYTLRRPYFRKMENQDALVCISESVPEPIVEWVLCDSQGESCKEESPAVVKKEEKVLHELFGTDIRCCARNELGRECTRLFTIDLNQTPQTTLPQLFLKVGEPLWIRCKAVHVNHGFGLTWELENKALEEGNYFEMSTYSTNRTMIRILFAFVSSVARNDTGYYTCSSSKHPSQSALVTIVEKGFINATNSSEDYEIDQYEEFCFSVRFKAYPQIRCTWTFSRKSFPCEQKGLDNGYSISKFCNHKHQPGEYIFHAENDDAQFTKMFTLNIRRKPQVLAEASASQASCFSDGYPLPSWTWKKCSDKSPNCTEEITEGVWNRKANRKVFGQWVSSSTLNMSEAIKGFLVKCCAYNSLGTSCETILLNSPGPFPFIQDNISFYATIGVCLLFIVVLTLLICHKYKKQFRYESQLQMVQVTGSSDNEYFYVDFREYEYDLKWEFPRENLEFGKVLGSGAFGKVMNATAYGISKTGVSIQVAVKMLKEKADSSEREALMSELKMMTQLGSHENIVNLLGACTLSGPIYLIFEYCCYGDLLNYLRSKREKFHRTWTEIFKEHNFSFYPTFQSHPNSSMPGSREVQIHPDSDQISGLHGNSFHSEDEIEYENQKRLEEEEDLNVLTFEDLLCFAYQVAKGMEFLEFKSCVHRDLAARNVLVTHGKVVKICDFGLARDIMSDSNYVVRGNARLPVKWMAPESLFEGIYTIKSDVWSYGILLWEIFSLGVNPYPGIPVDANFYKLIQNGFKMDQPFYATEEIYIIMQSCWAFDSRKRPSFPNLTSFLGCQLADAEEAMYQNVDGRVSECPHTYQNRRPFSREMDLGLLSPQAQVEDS

[2] = Oral bioavailability in Sprague-Dawley rat; type: ADME, organism-based; details: in vivo
Summary of the method: (§1)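 Overnight-fasted male SD rats got a single intravenous or oral dose, n = 3 per route. Vehicle was 10% N-methyl-2-pyrrolidone, 20% cremophor EL, 70% phosphate-buffered saline. Plasma was prepared from blood by centrifugation, stored at -80 °C and assayed by LC/MS/MS. Parameters came from noncompartmental analysis and are means of three animals.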

MV4-11 [3] = experiment: Antitumor activity against human MV4-11 cells xenografted in BALB/c mouse assessed as inhibition of tumor growth at 50 mg/kg, po bid for 14 days measured on day 30; type: functional
Summary of the method: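 Female BALB/c nude mice, 6-8 weeks old, were implanted s.c. in the right flank with 1 × 10⁷ MV4-11 cells. Dosing began at tumor size 200-300 mm³, with four mice per group randomized. Treatment was 50 mg/kg oral gavage b.i.d. for 14 days (day 16 to 29) in 10% NMP/20% Cremophor EL/70% saline vehicle. Calipers gave tumor volume = 0.5 × length × width².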

[4] = AUC in po dosed Sprague-Dawley rat; type: ADME, organism-based; details: plasma; summary of the method: as §1
[5] = Cmax in po dosed Sprague-Dawley rat; type: ADME, organism-based; set-up: route oral; details: in vivo; summary of the method: as §1
[6] = AUC in iv dosed Sprague-Dawley rat; type: ADME, organism-based; details: plasma; summary of the method: as §1
[7] = Tmax in po dosed Sprague-Dawley rat; type: ADME, organism-based; details: in vivo; summary of the method: as §1
Rattus norvegicus [8] = experiment: Elimination half life in iv dosed Sprague-Dawley rat; type: ADME, organism-based; details: in vivo; summary of the method: as §1
Rattus norvegicus [9] = experiment: Volume of distribution at steady state in iv dosed Sprague-Dawley rat; type: ADME, organism-based; details: in vivo; summary of the method: as §1
[10] = molecular target: Platelet-derived growth factor receptor beta (Homo sapiens, UniProt P09619); experiment: Inhibition of PDGFRbeta autophosphorylation by cell based Western blot analysis
Sequence of Platelet-derived growth factor receptor beta (P09619 whole entry): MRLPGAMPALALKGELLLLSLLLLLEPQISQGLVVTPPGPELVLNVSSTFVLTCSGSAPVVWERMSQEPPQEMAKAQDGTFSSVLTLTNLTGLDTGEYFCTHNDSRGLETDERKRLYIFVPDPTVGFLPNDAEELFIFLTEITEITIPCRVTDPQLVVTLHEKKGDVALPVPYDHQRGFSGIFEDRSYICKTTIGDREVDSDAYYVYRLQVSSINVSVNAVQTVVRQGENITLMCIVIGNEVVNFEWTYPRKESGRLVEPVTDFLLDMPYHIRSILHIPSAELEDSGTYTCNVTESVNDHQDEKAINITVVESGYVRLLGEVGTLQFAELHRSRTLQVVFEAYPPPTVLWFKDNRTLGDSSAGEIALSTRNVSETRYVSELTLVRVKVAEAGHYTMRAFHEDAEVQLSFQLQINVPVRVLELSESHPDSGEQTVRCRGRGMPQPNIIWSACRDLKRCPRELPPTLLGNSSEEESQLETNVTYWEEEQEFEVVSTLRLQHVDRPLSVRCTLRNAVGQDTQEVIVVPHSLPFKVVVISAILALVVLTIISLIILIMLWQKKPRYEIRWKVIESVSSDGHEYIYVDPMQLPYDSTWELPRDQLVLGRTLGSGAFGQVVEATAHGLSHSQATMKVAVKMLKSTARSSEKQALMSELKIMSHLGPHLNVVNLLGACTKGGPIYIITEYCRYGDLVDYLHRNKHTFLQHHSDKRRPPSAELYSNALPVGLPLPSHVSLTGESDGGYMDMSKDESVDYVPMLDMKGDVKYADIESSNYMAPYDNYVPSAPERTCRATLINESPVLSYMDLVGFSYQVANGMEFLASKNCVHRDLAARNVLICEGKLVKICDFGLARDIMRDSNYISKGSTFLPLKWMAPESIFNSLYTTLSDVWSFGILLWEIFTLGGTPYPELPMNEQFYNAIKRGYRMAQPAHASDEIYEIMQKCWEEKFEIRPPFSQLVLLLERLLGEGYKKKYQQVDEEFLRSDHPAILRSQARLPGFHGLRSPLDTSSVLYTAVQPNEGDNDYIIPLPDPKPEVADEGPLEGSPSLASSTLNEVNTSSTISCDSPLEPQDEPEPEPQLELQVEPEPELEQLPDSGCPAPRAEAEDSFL

[11] = molecular target: Vascular endothelial growth factor receptor 2 (Homo sapiens, UniProt P35968); experiment: Inhibition of KDR autophosphorylation in HUVEC by Western blot analysis; type: cell-based
Sequence of Vascular endothelial growth factor receptor 2 (P35968 whole entry): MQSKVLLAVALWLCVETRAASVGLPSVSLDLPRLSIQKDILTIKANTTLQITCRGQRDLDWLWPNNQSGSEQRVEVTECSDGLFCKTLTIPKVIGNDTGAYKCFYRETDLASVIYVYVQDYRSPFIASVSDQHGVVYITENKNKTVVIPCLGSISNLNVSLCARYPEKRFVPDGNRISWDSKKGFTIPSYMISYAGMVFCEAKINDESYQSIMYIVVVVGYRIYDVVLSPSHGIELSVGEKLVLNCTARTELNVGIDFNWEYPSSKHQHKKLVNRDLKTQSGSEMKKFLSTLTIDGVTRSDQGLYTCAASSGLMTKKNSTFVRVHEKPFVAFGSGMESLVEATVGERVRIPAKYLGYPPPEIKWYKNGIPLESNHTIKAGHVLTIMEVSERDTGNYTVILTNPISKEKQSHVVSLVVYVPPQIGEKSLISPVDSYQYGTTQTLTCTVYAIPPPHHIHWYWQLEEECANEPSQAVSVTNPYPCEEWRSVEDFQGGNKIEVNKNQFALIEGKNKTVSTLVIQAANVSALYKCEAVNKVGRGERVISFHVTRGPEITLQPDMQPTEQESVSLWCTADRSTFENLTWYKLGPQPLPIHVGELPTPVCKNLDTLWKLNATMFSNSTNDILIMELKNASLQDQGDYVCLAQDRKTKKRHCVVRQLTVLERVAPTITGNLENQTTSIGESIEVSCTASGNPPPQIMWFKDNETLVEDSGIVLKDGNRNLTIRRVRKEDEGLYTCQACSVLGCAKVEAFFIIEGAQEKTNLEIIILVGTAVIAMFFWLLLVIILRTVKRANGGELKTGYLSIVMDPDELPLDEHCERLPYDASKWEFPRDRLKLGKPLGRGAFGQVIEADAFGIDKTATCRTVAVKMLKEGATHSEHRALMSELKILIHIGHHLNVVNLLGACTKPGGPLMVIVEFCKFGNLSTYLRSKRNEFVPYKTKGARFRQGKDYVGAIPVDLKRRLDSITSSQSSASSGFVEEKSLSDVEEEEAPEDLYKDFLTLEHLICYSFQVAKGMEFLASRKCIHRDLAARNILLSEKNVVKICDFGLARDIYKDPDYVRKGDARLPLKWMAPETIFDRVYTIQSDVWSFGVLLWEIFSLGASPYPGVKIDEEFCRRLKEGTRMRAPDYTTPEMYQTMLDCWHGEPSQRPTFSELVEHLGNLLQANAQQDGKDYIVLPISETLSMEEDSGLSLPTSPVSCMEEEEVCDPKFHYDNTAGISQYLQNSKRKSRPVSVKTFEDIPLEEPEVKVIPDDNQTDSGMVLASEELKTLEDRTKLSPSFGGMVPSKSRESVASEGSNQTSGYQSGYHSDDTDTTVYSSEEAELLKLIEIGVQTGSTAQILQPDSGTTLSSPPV

[12] = molecular target: T1, Receptor-type tyrosine-protein kinase FLT3; experiment: Inhibition of FLT3 autophosphorylation in human RS4-11 cells by Western blot analysis; type: cell-based
[13] = molecular target: Mast/stem cell growth factor receptor Kit (Homo sapiens, UniProt P10721); experiment: Inhibition of c-Kit autophosphorylation in human Kasumi-1 cells by Western blot analysis; type: cell-based
Sequence of Mast/stem cell growth factor receptor Kit (P10721 whole entry): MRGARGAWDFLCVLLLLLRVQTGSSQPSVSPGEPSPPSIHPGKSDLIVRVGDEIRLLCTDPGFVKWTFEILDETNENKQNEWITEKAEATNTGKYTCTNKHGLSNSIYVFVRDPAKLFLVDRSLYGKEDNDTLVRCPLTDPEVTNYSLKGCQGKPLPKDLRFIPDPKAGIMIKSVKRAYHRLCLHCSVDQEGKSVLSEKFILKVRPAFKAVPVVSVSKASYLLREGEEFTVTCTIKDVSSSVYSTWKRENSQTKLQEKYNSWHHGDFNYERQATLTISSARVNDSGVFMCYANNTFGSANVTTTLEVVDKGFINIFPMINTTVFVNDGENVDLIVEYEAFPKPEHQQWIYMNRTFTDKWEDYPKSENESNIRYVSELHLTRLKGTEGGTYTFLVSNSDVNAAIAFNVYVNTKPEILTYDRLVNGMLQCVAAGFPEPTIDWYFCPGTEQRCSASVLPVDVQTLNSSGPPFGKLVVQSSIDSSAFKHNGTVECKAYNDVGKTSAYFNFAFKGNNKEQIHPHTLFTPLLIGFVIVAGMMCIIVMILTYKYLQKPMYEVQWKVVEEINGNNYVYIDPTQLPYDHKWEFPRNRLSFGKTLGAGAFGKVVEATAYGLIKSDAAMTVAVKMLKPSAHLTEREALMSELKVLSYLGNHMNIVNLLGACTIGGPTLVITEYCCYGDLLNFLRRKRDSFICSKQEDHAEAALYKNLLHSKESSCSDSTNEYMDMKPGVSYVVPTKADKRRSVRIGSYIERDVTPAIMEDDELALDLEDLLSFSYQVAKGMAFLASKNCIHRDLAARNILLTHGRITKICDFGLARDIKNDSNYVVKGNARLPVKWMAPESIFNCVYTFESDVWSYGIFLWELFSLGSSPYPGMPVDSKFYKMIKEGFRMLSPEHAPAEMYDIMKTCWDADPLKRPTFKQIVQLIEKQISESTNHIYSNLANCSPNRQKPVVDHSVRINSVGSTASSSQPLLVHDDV

[14] = molecular target: Receptor-type tyrosine-protein kinase FLT3 (Homo sapiens, UniProt P36888, ITD); experiment: Inhibition of FLT3-ITD autophosphorylation in human MV4-11 cells by Western blot analysis; type: cell-based
Summary of the method: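 Cells were plated at 2-5 × 10⁵ per well and stimulated with the receptor ligand: SCF for c-Kit, VEGF-162 for KDR, FL for FLT-3. Blots were probed with anti-phosphotyrosine PY99 and reprobed with antibodies to c-Kit, KDR or FLT-3.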

MV4-11 [15] = experiment: Cytotoxicity against human MV4-11 cells by MTT assay

Compound	IC50 [1]	other results
Cc1cc(/C=C2\C(=O)Nc3ccc(F)c(F)c32)c2ccccc(OCCCN(C)C)c1-2	5 nM	
Cc1cc(/C=C2\C(=O)Nc3ncccc32)c2ccccc(OCCCN(C)C)c1-2	1460 nM	
CN(C)S(=O)(=O)c1ccc2c(c1)/C(=C/c1ccc3cccccc1-3)C(=O)N2	> 1000 nM	
O=C1Nc2ccc(F)cc2/C1=C/c1cc(F)c2cccccc1-2	23 nM	
Cc1cc(C=C2C(=O)Nc3ccc(F)cc32)c2ccccc(OCCN3CCC[C@H]3CO)c1-2 (mixture of isomers)	98 nM	bioavailability [2]: 22.8%; inhibition in vivo at 50 mg/kg (MV4-11 [3]): 99%; AUC [4]: 3220 ng·h/mL; Cmax [5]: 566 ng/mL; AUC [6]: 1410 ng·h/mL; Tmax [7]: 2 h; t1/2 (Rattus norvegicus [8]): 1.8 h; Vss/F (Rattus norvegicus [9]): 1.2324 L/kg; IC50 [10]: 28 nM; IC50 [11]: 186 nM; IC50 [12]: 70 nM; IC50 [13]: 44 nM; IC50 [14]: 67 nM; IC50 (MV4-11 [15]): 87 nM
CCN(CC)CCCOc1ccccc2c(/C=C3\C(=O)Nc4ccc(F)cc43)cc(C)c1-2	39 nM	
Cc1cc(/C=C2\C(=O)Nc3ccccc32)c2cccccc1-2	> 1000 nM	
Cc1ccc2c(c1)/C(=C/c1ccc3cccccc1-3)C(=O)N2	> 1000 nM	
Cc1cc(/C=C2/C(=O)Nc3ccccc32)c2cccccc1-2	> 1000 nM	
O=C1Nc2ccc(Br)cc2/C1=C\c1ccc2cccccc1-2	> 1000 nM	
Cc1cc(/C=C2\C(=O)Nc3ncc(F)cc32)c2ccccc(OCCCN3CCOCC3)c1-2	90 nM	
O=C1Nc2ccc(F)cc2/C1=C/c1ccc2cccccc1-2	> 1000 nM	
O=C1Nc2ccc(Br)cc2/C1=C/c1ccc2cccccc1-2	> 1000 nM	
Cc1cc(/C=C2\C(=O)Nc3ccc(F)cc32)c2cccccc1-2	128 nM	
Cc1cc(/C=C2\C(=O)Nc3ccc(F)c(F)c32)c2ccccc(OCCCN3CCCCC3)c1-2	17 nM	
Cc1cc(/C=C2\C(=O)Nc3ccc(F)cc32)c2ccccc(OCCCN(C)C)c1-2	12 nM	
Cc1cc(/C=C2/C(=O)Nc3cc(F)ccc32)c2ccccc(OCCCN(C)C)c1-2	742 nM	
O=C1Nc2ccccc2C1=Cc1ccc2cccccc1-2	470 nM	
Cc1cc(/C=C2/C(=O)Nc3c(F)cccc32)c2ccccc(OCCCN(C)C)c1-2	177 nM	
Cc1cc(/C=C2/C(=O)Nc3ccc(F)cc32)c2ccccc(OCCCN(C)C)c1-2	25 nM	
Cc1cc(/C=C2\C(=O)Nc3ccc(F)cc32)c2ccccc(OCCCN3CCOCC3)c1-2	224 nM	
Cc1cc(/C=C2\C(=O)Nc3ccc(F)cc32)c2ccccc(OCCN3CCC(N(C)C)CC3)c1-2	18 nM	
CCN(CC)CCCOc1ccccc2c(/C=C3\C(=O)Nc4ccc(F)c(F)c43)cc(C)c1-2	14 nM	
Cc1cc(/C=C2\C(=O)Nc3ccc(F)cc32)c2ccccc(OCCN3CCOCC3)c1-2	19 nM	
CCN(CC)CCCOc1ccccc2c(/C=C3/C(=O)Nc4ccc(F)cc43)cc(C)c1-2	30 nM	
Cc1cc(/C=C2/C(=O)Nc3ccc(F)cc32)c2cccccc1-2	60 nM	
Cc1cc(/C=C2\C(=O)Nc3ncc(Br)cc32)c2ccccc(OCCCN3CCOCC3)c1-2	86 nM	
Cc1cc(/C=C2\C(=O)Nc3ccc(F)c(F)c32)c2ccccc(OCCCN3CCOCC3)c1-2	12 nM	
